According to ChEMBL document CHEMBL3585287, “1-Benzyl-4-phenyl-1H-1,2,3-triazoles improve the transcriptional functions of estrogen-related receptor γ and promote the browning of white adipose” (Bioorg Med Chem, 2015):
Activity calls are given as the source filed them. The rule behind the calls is not given here.

How the values were obtained:
[1] = molecular target: T1, Estrogen-related receptor gamma (Homo sapiens) (UniProt P62508); assay: Activation of GAL4-DBD-ERRgamma ligand binding domain (unknown origin) expressed in HEK293FT cells at 2 uM incubated for 24 hrs by mammalian two-hybrid reporter gene assay; assay type: cell-based
T1 sequence (whole entry): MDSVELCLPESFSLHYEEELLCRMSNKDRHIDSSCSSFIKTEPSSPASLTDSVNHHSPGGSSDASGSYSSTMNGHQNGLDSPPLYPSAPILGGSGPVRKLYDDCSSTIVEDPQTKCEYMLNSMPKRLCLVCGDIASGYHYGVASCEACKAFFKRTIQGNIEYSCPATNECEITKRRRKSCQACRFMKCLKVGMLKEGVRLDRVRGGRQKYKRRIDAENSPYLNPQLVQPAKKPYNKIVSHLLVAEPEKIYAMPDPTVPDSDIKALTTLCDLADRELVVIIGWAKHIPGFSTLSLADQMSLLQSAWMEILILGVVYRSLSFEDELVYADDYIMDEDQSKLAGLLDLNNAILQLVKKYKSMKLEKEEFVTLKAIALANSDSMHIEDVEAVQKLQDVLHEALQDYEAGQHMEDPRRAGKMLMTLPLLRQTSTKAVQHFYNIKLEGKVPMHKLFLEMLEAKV
Summary of the method: (§1)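 293FT cells (DMEM, 10% FBS) were seeded at 10,000 cells/well and transfected 18-24 h later with GAL4-DBD-ERRγ-LBD (0.5 ng), pcDNA-PGC-1α (0.5 ng), pFR reporter (25 ng) and pRLTK renilla (3 ng). After 6 h, compound was added at 2 μM for 24 h. Dual luciferase readout, firefly/renilla ratio taken as RLU. Run in triplicate, ≥3 independent experiments.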

[2] = molecular target: T2, Estrogen-related receptor gamma (Mus musculus) (UniProt P62509); assay: Increase in ERRgamma mediated transcriptional activity in primary mouse embryonic fibroblasts assessed as increase in ATP5b mRNA levels at 1 uM by quantitative real time PCR assay
T2 sequence (whole entry): T1 sequence (whole entry)
Summary of the method: (§2)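 MEFs were grown to confluence and held 2 days, then differentiated from day 0 with 5 μg/mL insulin, 1 μM dexamethasone and 0.5 mM IBMX. From day 8, cells received compound in DMEM/10% FBS for 2 more days. Total RNA was extracted with Trizol and reverse transcribed; SYBR qPCR normalized to GAPDH. Mean ± SEM of three independent experiments.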

[3] = molecular target: T2, Estrogen-related receptor gamma (Mus musculus); assay: Increase in ERRgamma mediated transcriptional activity in primary mouse embryonic fibroblasts assessed as increase in ERRalpha mRNA levels at 1 uM by quantitative real time PCR assay; summary of the method: as §2
[4] = molecular target: T2, Estrogen-related receptor gamma (Mus musculus); assay: Increase in ERRgamma mediated transcriptional activity in primary mouse embryonic fibroblasts assessed as increase in MCAD mRNA levels at 1 uM by quantitative real time PCR assay; summary of the method: as §2
[5] = molecular target: T2, Estrogen-related receptor gamma (Mus musculus); assay: Increase in ERRgamma mediated transcriptional activity in primary mouse embryonic fibroblasts assessed as increase in SHP mRNA levels at 1 uM by quantitative real time PCR assay; summary of the method: as §2
MEF [6] = assay: Induction of mitochondrial biogenesis in primary mouse embryonic fibroblasts assessed as increase in COX2 mRNA expression at 0.5 to 5 uM by quantitative real time PCR assay; assay type: functional, cell-based; summary of the method: as §2
MEF [7] = assay: In vitro induction of white adipose browning in primary mouse embryonic fibroblasts assessed as increase in UCP1 protein expression at 0.5 to 5 uM by Western blot method; assay type: functional, cell-based
Summary of the method: (§3)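 Differentiated MEF adipocytes were treated with compound from day 8 for 2 days. Cells were lysed in RIPA buffer on ice; 40 μg protein was run on 12% SDS-PAGE and blotted to PVDF. Primary antibodies overnight at 4 °C (UCP1 1:1000, SDH 1:4000, MCAD 1:5000, ATP5b 1:1000, β-actin 1:2000), then HRP secondary for 4 h at 4 °C and ECL detection. Three independent experiments.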

MEF [8] = assay: Induction of mitochondrial biogenesis in primary mouse embryonic fibroblasts assessed as increase in PGC-1alpha mRNA expression at 0.5 to 5 uM by quantitative real time PCR assay; assay type: functional, cell-based; summary of the method: as §2
[9] = molecular target: T2, Estrogen-related receptor gamma (Mus musculus); assay: Increase in ERRgamma mediated transcriptional activity in primary mouse embryonic fibroblasts assessed as increase in MCAD mRNA levels by quantitative real time PCR assay; summary of the method: as §2
[10] = molecular target: T1, Estrogen-related receptor gamma (Homo sapiens); assay: Activation of GAL4-DBD-ERRgamma ligand binding domain (unknown origin) expressed in HEK293FT cells incubated for 24 hrs by mammalian two-hybrid reporter gene assay; assay type: cell-based; summary of the method: as §1
[11] = molecular target: T2, Estrogen-related receptor gamma (Mus musculus); assay: Increase in ERRgamma mediated transcriptional activity in primary mouse embryonic fibroblasts assessed as increase in SHP mRNA levels by quantitative real time PCR assay; summary of the method: as §2
[12] = molecular target: T2, Estrogen-related receptor gamma (Mus musculus); assay: Increase in ERRgamma mediated transcriptional activity in primary mouse embryonic fibroblasts assessed as increase in ATP5b protein levels at 0.5 to 5 uM by Western blotting method; summary of the method: as §3
MEF [13] = assay: Induction of mitochondrial biogenesis in primary mouse embryonic fibroblasts assessed as increase in SDH protein expression at 0.5 to 5 uM by Western blot method; assay type: functional, cell-based; summary of the method: as §3
MEF [14] = assay: Induction of mitochondrial biogenesis in primary mouse embryonic fibroblasts assessed as increase in CPT1 mRNA expression at 0.5 to 5 uM by quantitative real time PCR assay; assay type: functional, cell-based; summary of the method: as §2
Mus musculus [15] = assay: In vivo induction of white adipose browning in C57BL6 mouse subcutaneous white adipose tissue assessed as increase in UCP1 mRNA expression at 20 mg/kg/day, po by real-time PCR assay; assay type: functional, organism-based
Summary of the method: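 Male C57BL6 mice (8 weeks) on 60% fat diet received 20 mg/kg compound or vehicle (5% alcohol in PBS) daily by oral gavage for 4 weeks. Subcutaneous white adipose was collected and stored at -80 °C; RNA was analyzed by SYBR qPCR against GAPDH.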

MEF [16] = assay: In vitro induction of white adipose browning in primary mouse embryonic fibroblasts assessed as increase in Prdm16 mRNA expression at 0.5 to 5 uM by real-time PCR assay; assay type: functional, cell-based; summary of the method: as §2
[17] = molecular target: T2, Estrogen-related receptor gamma (Mus musculus); assay: Increase in ERRgamma mediated transcriptional activity in primary mouse embryonic fibroblasts assessed as increase in ERRalpha mRNA levels by quantitative real time PCR assay; summary of the method: as §2
[18] = molecular target: T2, Estrogen-related receptor gamma (Mus musculus); assay: Increase in ERRgamma mediated transcriptional activity in primary mouse embryonic fibroblasts assessed as increase in MCAD protein levels at 0.5 to 5 uM by Western blotting method; summary of the method: as §3
MEF [19] = assay: Induction of mitochondrial biogenesis in primary mouse embryonic fibroblasts at 5 uM incubated for 2 days by electron microscopy; assay type: functional, cell-based
Summary of the method: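 On day 10, MEF-derived white adipocytes were fixed in 2.5% glutaraldehyde for 1 h, post-fixed in 1% osmic acid for 1 h, dehydrated in graded ethanol and embedded in epoxy. Ultrathin sections were stained with uranyl acetate and lead citrate and examined by transmission electron microscopy.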

Mus musculus [20] = assay: In vivo induction of white adipose browning in C57BL6 mouse subcutaneous white adipose tissue assessed as increase in UCP1 positive stained area at 20 mg/kg/day, po by immunohistochemistry; assay type: functional, organism-based
Summary of the method: (§4)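 Male C57BL6 mice (8 weeks) on a high-fat diet (60% energy as fat) were gavaged daily for 4 weeks with 20 mg/kg compound or vehicle (5% alcohol in PBS). Adipose tissues were fixed overnight in 4% formaldehyde, paraffin-sectioned and immunostained for UCP1 (1:1000); UCP1-positive area was quantified. Two independent experiments.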

MEF [21] = assay: In vitro induction of white adipose browning in primary mouse embryonic fibroblasts assessed as increase in UCP1 mRNA expression by real-time PCR assay; assay type: functional, cell-based; summary of the method: as §2
MEF [22] = assay: Increase ERRgamma mRNA levels in primary mouse embryonic fibroblasts at 0.5 to 5 uM by quantitative real time PCR assay; assay type: functional, cell-based; summary of the method: as §2
[23] = molecular target: T3, Estrogen-related receptor gamma (Homo sapiens, UniProt P62508); assay: Binding affinity to ERRgamma (unknown origin) at 20 degC by isothermal titration calorimetry
T3 sequence (P62508 whole entry): T1 sequence (whole entry)

Adipocyte = assay: In vitro induction of white adipose browning in mouse white adipocytes differentiated from primary preadipocytes cells of subcutaneous adipose tissue assessed as increase in UCP1 mRNA expression at 1 and 5 uM by real-time PCR assay; assay type: functional, cell-based
Summary of the method: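 Subcutaneous fat preadipocytes were isolated by 0.1% collagenase I digestion (40 min, 37 °C), filtered and cultured. Differentiation used insulin (5 μg/mL), dexamethasone (1 μM) and IBMX (0.5 mM). From day 8, compound was given in DMEM/10% FBS for 2 days. UCP1 mRNA was measured by SYBR qPCR against GAPDH.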

[24] = molecular target: T1, Estrogen-related receptor gamma (Homo sapiens); assay: Binding affinity to ERRgamma (unknown origin) assessed as increase in protein melting temperature by CD spectroscopy
Summary of the method: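 Purified ERRγ protein was diluted to 0.2 mg/mL in phosphate buffer and incubated overnight with ligand (200 mM DMSO stock). CD ellipticity was read at 200–260 nm in a 1 mm quartz cuvette. Temperature was stepped 1 °C at a time from 30 to 60 °C to obtain Tm.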

Mus musculus [25] = assay: In vivo induction of white adipose browning in C57BL6 mouse interscapularbrown adipose tissue assessed as increase in UCP1 expression at 20 mg/kg/day, po by immunohistochemistry; assay type: functional, organism-based; details: in the assay text read “subcutaneous white adipose tissue” for “interscapularbrown adipose tissue”; summary of the method: as §4
MEF [26] = assay: Induction of mitochondrial biogenesis in primary mouse embryonic fibroblasts assessed as increase in SDH mRNA expression at 0.5 to 5 uM by quantitative real time PCR assay; assay type: functional, cell-based; summary of the method: as §2
MEF [27] = assay: In vitro induction of white adipose browning in primary mouse embryonic fibroblasts assessed as increase in UCP1 positive adipocytes by Immunofluorescence staining assay; assay type: functional, cell-based
Summary of the method: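 MEF-derived adipocytes on coverslips were treated from day 8 for 2 days. They were fixed in 4% formaldehyde, blocked in 5% BSA for 1 h, stained with rabbit anti-UCP1 (1:1000, 4 °C overnight) and then Alexa Fluor 647 secondary (1:200, 1 h), with DAPI nuclei. Imaged by fluorescence microscopy.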

[28] = molecular target: T2, Estrogen-related receptor gamma (Mus musculus); assay: Increase in ERRgamma mediated transcriptional activity in primary mouse embryonic fibroblasts assessed as increase in ATP5b mRNA levels by quantitative real time PCR assay; summary of the method: as §2
MEF [29] = assay: Induction of mitochondrial biogenesis in primary mouse embryonic fibroblasts assessed as increase in CS mRNA expression at 0.5 to 5 uM by quantitative real time PCR assay; assay type: functional, cell-based; summary of the method: as §2

`CC(C)c1ccc(/C=N/NC(=O)c2ccc(O)cc2)cc1` showed a fold change (FC) [1] of 1.85.

For `Cc1ccc(Cn2cc(-c3ccc(O)c(O)c3)nn2)cc1`, the fold change (FC) [1] was 2.9.

For `CC(C)c1ccc(Cn2cc(-c3ccccc3O)nn2)cc1`, the fold change (FC) [1] was 1.1, the Activity [2] was “inactive” and the Activity [3] was “inactive”. The Activity [4] was “inactive” and the Activity [5] was “inactive”.

Compound `CC(C)c1ccc(Cn2cc(-c3ccc(O)cc3)nn2)cc1` has a fold change (FC) [1] of 1.69.

For `CC(C)c1cccc(Cn2cc(-c3ccc(O)c(O)c3)nn2)c1`, the fold change (FC) [1] was 3.32.

With `Oc1ccc(-c2cn(Cc3ccccc3)nn2)cc1O` the fold change (FC) [1] was 1.43.

For `CC(C)c1ccc(Cn2cc(-c3ccc(O)c(O)c3)nn2)cc1`, the Activity (MEF [6]) was “Active”, the Activity (MEF [7]) was “Active” and the Activity (MEF [8]) was “Active”. For the same compound, the Activity [9] was “Dose-dependent effect”, the Activity [10] was “Dose-dependent effect” and the Activity [11] was “Dose-dependent effect”. The Activity [12] was “Active”, the Activity (MEF [13]) was “Active” and the Activity (MEF [14]) was “Active”. For the same compound, the Activity (Mus musculus [15]) was “Active”, the Activity (MEF [16]) was “Active” and the Activity [17] was “Dose-dependent effect”. The Activity [18] was “Active”, the Activity (MEF [19]) was “Active” and the Activity (Mus musculus [20]) was “Active”. For the same compound, the Activity (MEF [21]) was “Dose-dependent effect”, the fold change (FC) [1] was 4.98 and the Activity (MEF [22]) was “Active”. For the same compound, the Kd [23] was 46 µM, the Activity (Adipocyte) was “Active” and the ΔTm [24] was 0.7 °C. The Activity (Mus musculus [25]) was “Active”, the Activity (MEF [26]) was “Active” and the Activity (MEF [27]) was “Active”. The Activity [28] was “Dose-dependent effect” and the Activity (MEF [29]) was “Active”.

`Oc1ccc(-c2cn(Cc3ccc(-c4ccccc4)cc3)nn2)cc1O` gave a fold change (FC) [1] of 2.56.

For `CC(C)c1ccc(Cn2cc(-c3ccccc3)nn2)cc1`, the fold change (FC) [1] was 1.31.

`CC(C)c1ccccc1Cn1cc(-c2ccc(O)c(O)c2)nn1` was tested, and the fold change (FC) [1] was 2.4.

In the case of `CC(C)c1ccc(Cn2cc(-c3cccc(O)c3)nn2)cc1`, the fold change (FC) [1] is reported as 2.21.

`CC(C)(C)c1ccc(Cn2cc(-c3ccc(O)c(O)c3)nn2)cc1` was tested, and the fold change (FC) [1] was 4.18.
